From PubChem
Sampled rows, rich in hits. Any-hit rate of the full collection: about 1.7%.
TPT1 inh: blocks Candida albicans tRNA 2'-phosphotransferase | recombinant caTPT1, FP RNA substrate dephosphorylation | 0.81% of 300,000 active | inhibition, % at 5 µM | AID 1962;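 active means inhibition above the mean of all tested compounds plus 3 SD, set per screening campaign, cut at about 24% in these data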;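 further: plate controls were DMSO alone for no effect and ferristatin control at 100 nM for full effect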
Rpn11 block: Rpn11 (human) deubiquitinase inhibition; human 26S proteasome, Ub4-pepOG fluorescence polarization; 20S core pre-blocked with epoxomicin; calls only at 20 µM; 0.59% of 360,000 active; AID 588493;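 active means inhibition at 20 µM, scaled to each plate's controls, above about 33%, limit read from the data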
IDE cell activ: activators of human insulin-degrading enzyme in cells; 0.073% of 340,000 active; activation, % at 5.96 µM; P14735; HEK cells, FAbeta-B cleavage, fluorescence polarization; 0% vehicle, 100% cell-free pure enzyme wells; AID 493087;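 active means activation above the mean of all tested compounds plus 3 SD, set per screening campaign, cut at about 17% in these data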
IDE inh: inhibits human insulin-degrading enzyme in HEK cells; P14735; inhibition, % at 5.59 µM; AID 434962; 0.41% of 320,000 active; FAbetaB cleavage, fluorescence polarization;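 active means percent inhibition above the average of all tested compounds plus 3 SD, set per screening campaign, cut at about 16% in these data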;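 further: IDE supplied by intact live HEK cells; FP after avidin binding of uncleaved biotin substrate so inhibition keeps polarization high; 0% = DMSO wells and 100% = 60 µM reference IDE inhibitor Ii1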
HNF4A DNA FP: change in binding of human HNF4 alpha to DNA; P41235; HNF4a-FITC DNA binding, fluorescence polarization, 1 h; activity change, % at 10 µM; 0.3% of 360,000 active; AID 1224865; in the data active means activity change above about 30%, passing the limit was not always enough
CSN inh: blocks human CSN-mediated cullin deneddylation. Q92905. Purified CSN, SCF-Nedd8-OG deneddylation, fluorescence polarization. inhibition, % at 12.5 µM. 0.38% of 360,000 active. AID 651999;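 active means pattern-corrected inhibition above about 35%, with an unprinted fluorescence ratio check between 0.5 and 1.5, limit read from the data, passing the limit was not always enough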;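 further: 0% = enzyme with substrate and 100% = substrate without enzyme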
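Assay system: HEK293T-derived human Csn5 enzyme; quantity: 0.24 nM enzyme; medium: Tris/NaCl/DTT buffer, pH 7.5; also added: substrate SCFSkp2-Nedd8OG, 10 nM; doses: 12.5 µM compound; schedule: 90 min reaction at room temperature; signal: FP; read-out: % inhibition of substrate cleavage by Csn5; benchmarks: substrate-only high control, full reaction low control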
CSN deneddyl val: validation of inhibitors of human CSN-mediated cullin deneddylation; shares compounds with CSN inh; Csn5 deneddylation of SCF-Nedd8OG, fluorescence polarization, 90 min; inhibition, % at 16.6 µM; 62% of 540 active; in the data active means inhibition above about 50%;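 further: 0% = DMSO with enzyme and 100% = no enzyme wells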
MMP-2 counter: counter-screen for CSN deneddylation inhibitors: human MMP-2 inhibition | shares compounds with CSN inh | recombinant MMP-2, FRET substrate fluorescence, 60 min | inhibition, % at 16.6 µM | 33% of 540 active | AID 720655;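 active means corrected plate-normalized z-score of 5 or more, or -5 or less, or inhibition of 15% or more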;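 further: plate controls were DMSO wells with enzyme for no effect and buffer wells lacking MMP-2 for full effect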
Thrombin counter: blocks bovine thrombin in a CSN deneddylation counter-screen; inhibition, % at 16.6 µM; 49% of 540 active; bovine thrombin cleavage of Ub4-pepOG, fluorescence polarization; shares compounds with CSN inh;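 active means inhibition at or above a set limit, with a fluorescence interference ratio between 0.5 and a set maximum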
* marks the source's active call; other numbers are inactive results; i = inactive; / = no result given.

SMILES	TPT1 inh	Rpn11 block	IDE cell activ	IDE inh	HNF4A DNA FP	CSN inh	CSN deneddyl val	MMP-2 counter	Thrombin counter
CCOc1cccc(N2C(=O)/C(=C/c3ccco3)C(=O)NC2=S)c1	19.8	/	3.7	-1.1	-45.2	39.1*	/	34.0*	9.8
CCn1nc(/C=C/c2ccccc2)nc2c(=O)n(C)c(=O)nc1-2	/	i	/	/	107.3*	59.2*	8.6	3.4	-29.9
CCOc1ccc(-c2cc(C)[n+](CCc3ccc(OC)c(OC)c3)c(-c3ccc(OCC)cc3)c2)cc1	/	i	4.6	/	2.3	-2.6	/	/	/
CSc1ncc(Br)c(N2CC2)n1	/	i	7.4	/	2.1	3.5	/	/	/
O=C1NC(=O)N(Cc2ccc(F)cc2)C(=O)/C1=C\c1ccc([N+](=O)[O-])s1	22.9	i	-20.9	12.4	-9.2	35.4*	34.1	15.1*	-0.3
CCC1(C)OC(c2ccccc2)=C/C(=C/C=C2C(=O)NC(=O)NC2=O)O1 (configuration not stated)	/	/	-82.6	/	180.1	78.1*	138.7*	-16.1	50.7*
CCC(=NCc1ccco1)c1c(O)n(-c2ccc(OC)cc2)c(=O)[nH]c1=O	0.5	i	4.2	1.3	1.8	-3.3	/	/	/
